Experimental data: ChEMBL document CHEMBL1122670, “Synthesis of previously inaccessible quinazolines and 1,4-benzodiazepines as potential anticonvulsants” (J Med Chem, 1984)

What was measured:
[1] = system: Mus musculus; assay: Evaluated for seizure threshold test at a dose 300 mg/kg &MMT is the maximal metrazole threshold to tonic flexion.; format: functional
Procedure, shortened: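 0.5% pentylenetetrazol (with 0.9% NaCl and 0.001% heparin) was infused into a lateral tail vein at 6.31 μL/s. Time to 3 s of persistent clonus (MST) or hindlimb tonic flexion (MMT) was converted to mg/kg infused. Tested at 0.5 h (some at 4 h or 1 h). Results are % change from controls, by Student's t test.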

[2] = system: Mus musculus; assay: Evaluated for seizure threshold test at a dose 300 mg/kg &MST is the metrazole seizure threshold to persistent clonus; format: functional
Procedure, shortened: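 At 0.5 h (some at 1 or 4 h), 0.5% pentylenetetrazol in 0.9% NaCl with 0.001% heparin was infused into the tail vein at 6.31 μL/s. Time to 3 s persistent clonus (MST) or tonic flexion (MMT) was converted to mg/kg, reported as % change vs controls, Student's t test.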

[3] = Compound was determined in rotarod test and expressed as TD50; format: ADME, organism-based; details: mouse, in vivo
Procedure, shortened: (§1)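 ADD Program screen in mice. Doses of 30, 100, 300 and 600 mg/kg were given, four animals per dose, with tests at 30 min and at 4 h. sc Met endpoint: no threshold seizure (single clonic spasm of 5 s) after an sc convulsant dose 99 of pentylenetetrazol. Rotorod assessed acute neurotoxicity.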

[4] = system: Mus musculus; assay: Effective dose (ED50) was determined (at 4hi)n sc Met (pentylenetetrazole) seizure threshold test; format: functional
Procedure, shortened: as §1, with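 “neurotoxicity. ED50/TD50 were estimated graphically; Litchfield-Wilcoxon 95% confidence limits were added for selected cases.” for “neurotoxicity.”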

Question: For `Cc1cc2c(c(C#N)c1C)NC(=O)NC2c1ccccc1` (centres undefined), which Change [1] is on record?
Answer: 22%

Question: And the Change [2]?
Answer: 36%

Question: And the TD50 [3]?
Answer: > 1000 mg/kg

Question: And the ED50 [4]?
Answer: 600 mg/kg
